Results as given in ChEMBL document CHEMBL3272014, “Synthesis and biological inactivity of some 4alpha,6-cyclo steroids” (1976).
The source made the active and inactive calls. No cut-off for these calls is given here.

How the values were obtained:
Rattus norvegicus [1] = organism: Rattus norvegicus; experiment: Antiandrogenicity in male rat assessed as inhibition of increase in seminal vesicle weight using 2.4 mg testosterone at 10 mg; assay type: functional
Rattus norvegicus [2] = organism: Rattus norvegicus; experiment: Antiandrogenicity in male rat assessed as inhibition of increase in ventral prostate weight using 2.4 mg testosterone at 10 mg; assay type: functional, Prostate gland
Rattus norvegicus [3] = organism: Rattus norvegicus; experiment: Androgenicity in male rat at 0.1 to 10 mg; assay type: functional, organism-based
Rattus norvegicus [4] = organism: Rattus norvegicus; experiment: Antiandrogenicity in male rat assessed as inhibition of increase in ventral prostate weight using 1.2 mg testosterone at 10 mg; assay type: functional, Prostate gland
Rattus norvegicus [5] = organism: Rattus norvegicus; experiment: Antiandrogenicity in male rat assessed as inhibition of increase in levator ani weight using 2.4 mg testosterone at 10 mg; assay type: functional
Rattus norvegicus [6] = organism: Rattus norvegicus; experiment: Antiandrogenicity in male rat assessed as inhibition of increase in levator ani weight using 1.2 mg testosterone at 10 mg; assay type: functional
Rattus norvegicus [7] = organism: Rattus norvegicus; experiment: Antiandrogenicity in male rat assessed as inhibition of increase in seminal vesicle weight using 1.2 mg testosterone at 10 mg; assay type: functional
Oryctolagus cuniculus [8] = organism: Oryctolagus cuniculus; experiment: Progestational activity in rabbit at 0.1 to 10 mg by clauberg assay; assay type: functional, organism-based
Procedure, shortened: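 Clauberg assay in rabbits: progestational response scored after test steroid at dose levels of 0.1, 1.0 and 10.0 mg.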

Oryctolagus cuniculus [9] = organism: Oryctolagus cuniculus; experiment: Antiprogestational activity in rabbit at 0.4 mg by anti-clauberg assay; assay type: functional, organism-based
Procedure, shortened: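 Rabbit anti-Clauberg (antiprogestational) assay: test steroid given at 20.0 mg against a progesterone challenge of 0.4 mg. Run by Mason Research Institute for the NIH Contraceptive Development Branch.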

Rattus norvegicus [10] = organism: Rattus norvegicus; experiment: Androgenicity in male rat at 10 mg; assay type: functional, organism-based

## CC(=O)O[C@H]1CC[C@H]2[C@@H]3CC4[C@@H]5[C@H]4C(=O)CC[C@]5(C)[C@H]3CC[C@]12C (stereo partly drawn)
Rattus norvegicus [1]
  inhibition (INH): <20%
Rattus norvegicus [2]
  inhibition (INH): <20%
Rattus norvegicus [3]
  Activity: Active
Rattus norvegicus [4]
  inhibition (INH): <20%
Rattus norvegicus [5]
  inhibition (INH): <20%
Rattus norvegicus [6]
  inhibition (INH): <20%
Rattus norvegicus [7]
  inhibition (INH): <20%

## CC(=O)[C@H]1CC[C@H]2[C@@H]3CC4[C@@H]5[C@H]4C(=O)CC[C@]5(C)[C@H]3CC[C@]12C (stereo partly drawn)
Oryctolagus cuniculus [8]
  Activity: inactive

## CC(=O)[C@H]1CC[C@H]2[C@@H]3CCC4=CC(=O)CC[C@]4(C)[C@H]3CC[C@]12C
Oryctolagus cuniculus [9]
  Activity: inactive

## C[C@]12CC[C@@H]3[C@H]4CCC(=O)[C@H]5C(C[C@H]3[C@@H]1CCC2=O)[C@@H]45 (stereo partly drawn)
Rattus norvegicus [10]
  Activity: Active
Rattus norvegicus [4]
  inhibition (INH): <20%
Rattus norvegicus [6]
  inhibition (INH): <20%
Rattus norvegicus [7]
  inhibition (INH): <20%
